How the values were obtained:
[1] = Inhibition of [3H]-Ro- 5-4864 binding to Peripheral Benzodiazepine Receptor of rat brain (255 mg protein)
[2] = Inhibition of [3H]-Ro- 5-4864 binding to Peripheral Benzodiazepine Receptor of rat kidney (62 mg protein)
[3] = Inhibition of [3H]-PK 11195 binding to Peripheral Benzodiazepine Receptor of rat kidney tissue (50 mg protein)
[4] = Inhibition of [3H]-PK 11195 binding to Peripheral Benzodiazepine Receptor of rat brain tissue (263 mg protein)
[5] = Inhibition of [3H]-PK 11195 binding to Peripheral Benzodiazepine Receptor of rat kidney tissue (22 mg protein)
Outline: (§1)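 Kidneys from male Sprague-Dawley rats (150-200 g), decapitated, were decapsulated, minced, and homogenized in ice-cold 50 mM potassium phosphate (pH 7.0). The homogenate was spun at 23000 g for 20 min at 4 °C and the pellet resuspended. Tritiated radioligand was used at 1 nM against six inhibitor concentrations in triplicate. IC50 and pseudo Hill coefficient are given as means of two experiments.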

[6] = Inhibition of [3H]-Ro- 5-4864 binding to Peripheral Benzodiazepine Receptor of rat kidney (110 mg protein)
Outline: as §1

[7] = Inhibition of [3H]-Ro- 5-4864 binding to Peripheral Benzodiazepine Receptor of rat kidney (22 mg protein)
Outline: as §1

[8] = Inhibition of [3H]-PK 11195 binding to Peripheral Benzodiazepine Receptor of rat brain tissue (110 mg protein)
Outline: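 Brain membrane binding used 1 nM tritiated radioligand, with six inhibitor concentrations each run in triplicate. Protein per assay was as specified. IC50 in nmol/L and pseudo Hill coefficient are reported as means of two independent experiments.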

[9] = Inhibition of [3H]-PK 11195 binding to Peripheral Benzodiazepine Receptor of rat kidney tissue (110 mg protein)
Outline: as §1

Structure (SMILES) | IC50 [1] [nM l-1] | IC50 [2] [nM l-1] | IC50 [3] [nM l-1] | IC50 [4] [nM l-1] | IC50 [5] [nM l-1] | IC50 [6] [nM l-1] | IC50 [7] [nM l-1] | IC50 [8] [nM l-1] | IC50 [9] [nM l-1]
O=C1CN=C(c2ccc(Cl)cc2)c2cc(Cl)ccc2N1CCN=C=S | 2.1 | 1.2 | 1.2 | 2.1 | – | – | – | – | –
CCC(C)N(CCN=C=S)C(=O)c1cc2ccccc2c(-c2ccccc2Cl)n1 (racemic) | 3 | 2 | 2.9 | 15 | – | – | – | – | –
CCC(C)N(CCN=C=S)C(=O)c1cc2ccccc2c(-c2ccccc2Cl)n1 (single isomer, unassigned; (-)) | – | – | – | – | 3.9 | 6.3 | 2.9 | 10 | –
CCC(C)N(CCN=C=S)C(=O)c1cc2ccccc2c(-c2ccccc2Cl)n1 (stereo in doubt; 11b) | – | – | – | – | 1.6 | 2.9 | 1.2 | – | 3.5

— ChEMBL document CHEMBL1123626, “Novel irreversible ligands specific for "peripheral" type benzodiazepine receptors: (+/-)-, (+)-, and (-)-1-(2-chlorophenyl)-N-(1-methylpropyl)-N- (2-isothiocyanatoethyl)-3-isoquinolinecarboxamide and 1-(2-isothiocyanatoethyl)-7-chloro-1,3-dihydro-5-(4-chlorophenyl )-2H-1,4-benzodiazepin-2-one” (J Med Chem, 1987)
